Bioassay records: PubChem, Johns Hopkins Ion Channel Center
TRPC4 PAM – TRPC4 (mouse) allosteric potentiation; Q9QUQ5; HEK293 TRPC4beta/mu-opioid, DAMGO EC20, Fluo-4 Ca2+ flux; stronger effect = higher value; B-score at 10 µM; 310,000 compounds, 0.42% hits; AID 2227;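 active means B-score of calcium response area above 5 SD of library B-scores, with initial fluorescence ratio within 5 SD of library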;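 further: B-score of integrated fluorescence ratio over time as area under calcium response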
TRPC4 inh – inhibitors of mouse TRPC4 channel; B-score at 10 µM; 300,000 compounds, 0.39% hits; HEK293 TRPC4beta/mu-opioid, DAMGO-evoked Fluo4 calcium flux; stronger effect = lower value; Q9QUQ5;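 active means B-score over 3 SD under the library average, no early fluorescence shift, positive overall ratio signal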
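Assay system: Stable TRPC4beta/mu-opioid receptor HEK293 cells | Reagent: DAMGO in two steps, submaximal then maximal | Compound dosing: Single concentration per test compound | Signal: Fluo4 Ca2+ flux fluorescence | Evaluation: Per-well B score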
TRPC4 act – activators of mouse TRPC4 channel. HEK293 TRPC4beta/mu-opioid, Fluo4 calcium fluorescence; stronger effect = higher value. B-score at 10 µM. 310,000 compounds, 0.49% hits;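 active means B-score above 5 SD of library B-scores, and initial fluorescence ratio not above library mean plus 5 SD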;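 further: positive B-score marks a calcium rise read as TRPC4 activation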
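Incubation: 45 min room-temperature Fluo4 loading, 110 s read / System: HEK293 cells stably co-expressing mouse TRPC4beta and mu-opioid receptor / Signal: Fluo4 fluorescence, kinetic / Control set: buffer (low) and maximal DAMGO (high) / Measure: integrated baseline-normalised fluorescence ratio, converted to per-well B score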
TRPC6 act – mouse TRPC6 channel activation. HEK293-TRPC6 membrane potential dye fluorescence; stronger effect = higher value. B-score at 10 µM. 310,000 compounds, 0.13% hits. AID 2550;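 active means B-score of the integrated fluorescence ratio above library mean plus 3 SD, and starting fluorescence ratio within library mean plus 5 SD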;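 further: higher score means more depolarization so channel activation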
Target sequence (Q61143 whole entry, looked up): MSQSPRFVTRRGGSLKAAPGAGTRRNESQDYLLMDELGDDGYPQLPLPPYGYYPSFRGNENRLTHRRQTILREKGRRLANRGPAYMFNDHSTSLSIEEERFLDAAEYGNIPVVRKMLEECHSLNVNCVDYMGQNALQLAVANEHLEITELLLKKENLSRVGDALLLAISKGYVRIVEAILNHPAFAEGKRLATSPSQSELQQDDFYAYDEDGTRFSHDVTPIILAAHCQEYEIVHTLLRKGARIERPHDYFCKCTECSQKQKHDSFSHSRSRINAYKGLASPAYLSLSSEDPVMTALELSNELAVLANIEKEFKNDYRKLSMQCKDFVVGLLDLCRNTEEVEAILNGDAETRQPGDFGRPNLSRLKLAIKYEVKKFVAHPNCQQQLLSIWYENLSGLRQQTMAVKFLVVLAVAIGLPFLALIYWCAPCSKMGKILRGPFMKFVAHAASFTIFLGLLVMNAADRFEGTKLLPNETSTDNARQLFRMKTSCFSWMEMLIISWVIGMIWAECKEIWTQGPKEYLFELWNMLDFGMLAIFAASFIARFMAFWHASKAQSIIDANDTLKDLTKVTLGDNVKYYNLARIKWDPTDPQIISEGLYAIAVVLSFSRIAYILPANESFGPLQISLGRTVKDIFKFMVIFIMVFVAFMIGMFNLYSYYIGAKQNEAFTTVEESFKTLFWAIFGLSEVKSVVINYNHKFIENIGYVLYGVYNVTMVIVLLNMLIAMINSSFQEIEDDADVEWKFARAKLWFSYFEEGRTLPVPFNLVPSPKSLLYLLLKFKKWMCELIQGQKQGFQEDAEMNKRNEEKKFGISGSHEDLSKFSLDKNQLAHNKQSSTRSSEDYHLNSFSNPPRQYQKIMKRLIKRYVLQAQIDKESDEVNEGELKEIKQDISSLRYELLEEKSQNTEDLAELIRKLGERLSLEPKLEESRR
TRPC6 inhibitor – inhibitors of mouse TRPC6 channel. Q61143. B-score at 10 µM. 310,000 compounds, 1.1% hits. HEK293-TRPC6, membrane potential dye, ACh-evoked depolarization; stronger effect = lower value;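 active means B-score under library mean minus 3 SD, initial fluorescence not abnormally high, positive integrated signal ratio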;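 further: B-score derived from integrated fluorescence ratio over the kinetic read; more negative B-score means stronger inhibition of depolarization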
TRPC4 spec 2 – mouse TRPC4 off-target activity of TRPC6 inhibitors, second screen; HEK293 TRPC4/MOR, membrane potential dye fluorescence; channel activated by saturating DAMGO dose; 920 compounds, 42% hits; inhibition, % at 10 µM; shares compounds with TRPC6 inhibitor;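 active means compounds whose fluorescence signal differed from control wells by over 3 SD, either direction, in both duplicate plates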
TRPC4 spec – tests whether TRPC6 inhibitors also affect mouse TRPC4 | shares compounds with TRPC6 inhibitor | HEK293 TRPC4/mu-opioid, membrane potential fluorescence | activity change, negative = inhibition, % at 10 µM | 920 compounds, 61% hits;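 active means rise or fall in signal beyond 3 SD of buffer-only wells in both replicate plates, either sign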;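 further: integrated kinetic ratio of fluorescence range over baseline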
HEK293 MPD ctr 2-1 – second counter-screen for TRPC6 inhibitors: parental HEK293 cells. signal change vs control, % at 10 µM. AID 2779. 920 compounds, 31% hits. shares compounds with TRPC6 inhibitor. parental HEK293 membrane potential dye fluorescence; maximal acetylcholine challenge after compound addition;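 active means membrane potential signal moving either way by over 3 SD of the maximum-effect control, in both duplicate plates, meaning non-specific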
HEK293 MPD ctr-1 – counter-screen for TRPC6 inhibitors: effect in parental HEK293 cells | 920 compounds, 60% hits | parental HEK293 membrane potential dye fluorescence | shares compounds with TRPC6 inhibitor | AID 2780 | membrane potential signal change, % at 10 µM;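 active means membrane potential signal shifting up or down by more than 3 SD of buffer-only wells, on both duplicate plates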
HEK293 MPD ctr-2 – parental HEK293 nonspecific activity of TRPC6 modulators; shares compounds with TRPC6 inhibitor; membrane potential dye fluorescence; membrane potential signal change, % at 10 µM; 2,400 compounds, 51% hits; AID 488924;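 active means membrane potential signal moves up or down beyond 5 SD from buffer-only wells, on both duplicate plates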
HEK293 MPD ctr 2-2 – second check of TRPC6 modulator effects in parental HEK293 cells | inhibition, % at 10 µM | 2,400 compounds, 14% hits | AID 488926 | shares compounds with TRPC6 inhibitor | membrane potential dye fluorescence; after compound, maximal acetylcholine stimulation;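 active means membrane potential signal drops by more than 5 SD from the mean control signal, in both duplicate plates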;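 further: plate controls were acetylcholine ECmax control wells for no effect and buffer only wells for full effect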
TRPC4/MOR mod – mouse TRPC4 off-target activity of TRPC6 modulators; shares compounds with TRPC6 inhibitor; HEK293 TRPC4/mu-opioid, membrane potential fluorescence; percent change from control (negative = decrease, positive = increase), % at 10 µM; 2,400 compounds, 69% hits;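 active means membrane potential signal moved up or down beyond 5 SD of buffer control wells, in both duplicate plates, actives on both sides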;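 further: plate controls were assay buffer wells for no effect and DAMGO maximal-effect wells for full effect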
TRPC4/MOR inh 2 – second selectivity test of TRPC6 modulators against mouse TRPC4 | inhibition, % at 10 µM | HEK293 TRPC4/mu-opioid, membrane potential dye fluorescence; stimulated with maximal-effect DAMGO | shares compounds with TRPC6 inhibitor | AID 488928 | 2,400 compounds, 55% hits;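 active means drop in membrane potential signal beyond 5 SD of the control wells in both duplicate plates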;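 further: TRPC4 counter screen for TRPC6 hits run under conditions tuned for TRPC6 not TRPC4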
TRPC6 block conf – confirmation of mouse TRPC6 inhibitors; shares compounds with TRPC6 inhibitor; HEK293-TRPC6, membrane potential dye, ACh-evoked depolarization; inhibition, % at 10 µM; 3,300 compounds, 43% hits; AID 488960;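 active means fluorescence ratio falls more than 5 SD below the full-stimulation control mean, in both duplicate runs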;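 further: integrated fluorescence ratio of peak minus minimum over baseline after agonist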
TRPC6 act confirm – mouse TRPC6 activator confirmation. AID 488961. activation, % at 10 µM. HEK293-TRPC6 membrane potential dye fluorescence, FDSS. 2,800 compounds, 11% hits. shares compounds with TRPC6 inhibitor;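 active means ratio signal rise beyond 5 SD above unstimulated control wells' mean, seen in both duplicate runs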;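 further: plate controls were buffer EC0 wells for no effect and acetylcholine ECmax response for full effect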
The depositor's hits bear a star. Shown are actives, neighbours in structure and some others; about 2.3% of the full set was active somewhere.

For COc1ccc(/C=C(/C(=O)c2ccc(Cl)cc2Cl)n2cncn2)cc1 the results were TRPC4 PAM inactive, TRPC4 inh inactive, TRPC4 act inactive, TRPC6 act inactive and TRPC6 inhibitor inactive.
CCCc1cc(-c2[nH]ncc2-c2ccc3c(c2)OCCCO3)c(O)cc1O was read as TRPC4 PAM inactive, TRPC4 inh inactive, TRPC4 act inactive, TRPC6 act inactive, TRPC6 inhibitor -8.03*, TRPC4 spec 2 inactive, TRPC4 spec inactive, HEK293 MPD ctr 2-1 208.0%*, HEK293 MPD ctr-1 inactive, TRPC6 block conf 62.8%* and TRPC6 act confirm inactive.
For COc1ccc(CCN(C(=O)c2snc(C(N)=O)c2N)C(C(=O)NCC2CCCO2)c2ccc(F)cc2)cc1OC (stereo not given) the results were TRPC4 PAM inactive, TRPC4 inh inactive, TRPC4 act inactive, TRPC6 act inactive and TRPC6 inhibitor inactive.
O=C(c1ccc(OC2CCN(Cc3ccc(C(F)(F)F)cc3)CC2)cc1)N1CCCCC1 was read as TRPC4 PAM inactive, TRPC4 inh inactive, TRPC4 act inactive, TRPC6 act inactive, TRPC6 inhibitor -6.28*, HEK293 MPD ctr-2 126.0%*, HEK293 MPD ctr 2-2 inactive, TRPC4/MOR mod inactive, TRPC4/MOR inh 2 43.5%* and TRPC6 block conf 66.5%*.
Screening Cc1ccc(S(=O)(=O)c2cc3c(=O)n4ccccc4nc3n(CCCN3CCOCC3)c2=N)cc1C returned TRPC4 PAM inactive, TRPC4 inh inactive, TRPC4 act inactive, TRPC6 act inactive, TRPC6 inhibitor -6.22*, HEK293 MPD ctr-2 -249.5%*, HEK293 MPD ctr 2-2 66.5%*, TRPC4/MOR mod -51.5%*, TRPC4/MOR inh 2 80.0%*, TRPC6 block conf 66.0%* and TRPC6 act confirm inactive.
`CCOc1ccc(S(=O)(=O)N(C)c2ccc(OCC(=O)N3c4ccc(C)cc4C4CN(C)CCC43)cc2)cc1` (stereo not given) gave TRPC4 PAM inactive, TRPC4 inh inactive, TRPC4 act inactive, TRPC6 act inactive and TRPC6 inhibitor inactive.
Screening COc1ccc(-n2nc(C(=O)NCC(=O)NC3CCCCC3)c3ccccc3c2=O)cc1 returned TRPC4 PAM inactive, TRPC4 inh inactive, TRPC4 act inactive, TRPC6 act inactive and TRPC6 inhibitor inactive.
Cc1cc(C)c(C)c(OCCCn2ccnc2)c1 was read as TRPC4 PAM inactive, TRPC4 inh inactive, TRPC4 act inactive, TRPC6 act inactive and TRPC6 inhibitor inactive.
For CCN1CCN(c2nc3c(C)cccn3c(=O)c2/C=C(\C#N)C(=O)NCCOC)CC1 the results were TRPC4 PAM inactive, TRPC4 inh inactive, TRPC4 act inactive, TRPC6 act inactive, TRPC6 inhibitor -5.53*, HEK293 MPD ctr-2 -278.0%*, HEK293 MPD ctr 2-2 inactive, TRPC4/MOR mod -52.0%*, TRPC4/MOR inh 2 inactive, TRPC6 block conf inactive and TRPC6 act confirm inactive.
Screening CC(C)(C)C(=O)Nc1cc(S(=O)(=O)N2CCCCC2)ccc1N1CCCCC1 returned TRPC4 PAM inactive, TRPC4 inh inactive, TRPC4 act inactive, TRPC6 act 15.7*, TRPC6 inhibitor -10.5*, HEK293 MPD ctr-2 179.5%*, HEK293 MPD ctr 2-2 inactive, TRPC4/MOR mod 19.5%*, TRPC4/MOR inh 2 inactive, TRPC6 block conf 43.0%* and TRPC6 act confirm 74.5%*.
Screening COCc1[nH]nc2c1C(c1c(F)cccc1Cl)C(C#N)=C(N)O2 (stereo not given) returned TRPC4 PAM inactive, TRPC4 inh inactive, TRPC4 act inactive, TRPC6 act inactive, TRPC6 inhibitor -5.59*, HEK293 MPD ctr-2 inactive, HEK293 MPD ctr 2-2 inactive, TRPC4/MOR mod inactive, TRPC4/MOR inh 2 inactive, TRPC6 block conf inactive and TRPC6 act confirm inactive.
Screening c1ccc(CN2CCN(c3nc(NCc4ccco4)c4ccccc4n3)CC2)cc1 returned TRPC4 PAM inactive, TRPC4 inh inactive, TRPC4 act inactive, TRPC6 act inactive and TRPC6 inhibitor inactive.
For O=C(NNS(=O)(=O)c1ccc2ccccc2c1)C1CCN(Cc2ccccc2)CC1 the results were TRPC4 PAM inactive, TRPC4 inh inactive, TRPC4 act inactive, TRPC6 act inactive, TRPC6 inhibitor -18*, TRPC4 spec 2 inactive, TRPC4 spec 4.8%*, HEK293 MPD ctr 2-1 0.0%*, HEK293 MPD ctr-1 5.2%* and TRPC6 block conf 82.9%*.
Screening CSc1ccc(C2Nc3cccc4cccc(c34)N2)cc1 returned TRPC4 PAM inactive, TRPC4 inh inactive, TRPC4 act inactive, TRPC6 act inactive, TRPC6 inhibitor -6.97*, TRPC4 spec 2 inactive, TRPC4 spec -10.8%*, HEK293 MPD ctr 2-1 inactive, HEK293 MPD ctr-1 -138.5%*, TRPC6 block conf inactive and TRPC6 act confirm inactive.
